Sampled rows, rich in hits. Any-hit rate of the full collection: about 5.8%.
T cruzi growth-1 – T. cruzi intracellular proliferation inhibitors, primary screen, cell-based, beta-gal Tulahuen parasites, NIH3T3 host, luminescence; T. cruzi beta-gal in NIH3T3, GalScreen luminescence, 90 h; inhibition, % at 8.34 µM; AID 624255, 2012; actives 5.9% (n = 77,000);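 active = mean inhibition above about 93%, with at least 55% of replicates each passing it, limit read from the data, passing the limit was not always enough; inconclusive = only one of those two conditions holds; inactive = neither condition holds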
IDH1 mut inh – inhibitors of IDH1 R132H reductase, primary screen, biochemical, plate reader, single point | actives 0.18% (n = 70,000) | diaphorase/resazurin fluorescence, 60 min | Isocitrate dehydrogenase [NADP] cytoplasmic (Homo sapiens), O75874 | inhibition, % at 10 µM; in the data active = inhibition above about 34%; inconclusive = no clear call, values can overlap the other calls; inactive = below about 11%
GASC1 inh – inhibitors of GASC-1 (KDM4C) histone demethylase, primary screen, biochemical, single concentration HTS | Lysine-specific demethylase 4C (Homo sapiens), Q9H3R0 | GST-KDM4C 2-372, H3K9me3 peptide, LANCE TR-FRET | inhibition, % at 12.5 µM | actives 0.15% (n = 96,000) | AID 720574, 2013;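 active = mean replicate inhibition above about 25%, with at least 55% of replicates also reaching it, limit read from the data, passing the limit was not always enough; inconclusive = only one of those two conditions met; inactive = neither condition met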
Target sequence (Q9H3R0 2-372 limits assumed): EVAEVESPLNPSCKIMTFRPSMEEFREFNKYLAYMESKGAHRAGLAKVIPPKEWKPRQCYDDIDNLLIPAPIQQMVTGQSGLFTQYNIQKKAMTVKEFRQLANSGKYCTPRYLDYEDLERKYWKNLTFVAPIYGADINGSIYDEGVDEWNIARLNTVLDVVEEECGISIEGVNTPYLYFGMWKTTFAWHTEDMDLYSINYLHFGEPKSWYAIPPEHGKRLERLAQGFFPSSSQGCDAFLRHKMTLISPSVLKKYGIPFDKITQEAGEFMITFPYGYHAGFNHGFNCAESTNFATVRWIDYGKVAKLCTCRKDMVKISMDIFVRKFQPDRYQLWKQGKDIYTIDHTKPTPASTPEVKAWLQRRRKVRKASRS
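Material: GST-tagged GASC-1 (JMJD2C) catalytic fragment, aa 2-372 / Quantity: enzyme final amount 10 nM / Medium: HEPES buffer, pH 7.5, plus ascorbate / Doses: one test concentration per compound / Incubation: 30 min reaction, 60 min detection, RT / Measured by: LANCE TR-FRET / Read-out: inhibition from TR-FRET ratio decrease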
Pf Dd2 inh – P. falciparum Dd2 growth inhibitors, primary screen, SYBR Green fluorescence, single dose replicates; 72 h; stronger effect = lower value; activity change, % at 10 µM; actives 2.3% (n = 94,000); AID 1159554, 2015; in the data active = activity change below about -80%; inconclusive = no clear call, values can overlap the other calls
T cruzi growth-2 – T. cruzi intracellular proliferation inhibitors, confirmation, cell-based, NIH3T3 host, beta-gal parasite, luminescence, cherry-pick; actives 72% (n = 5,600); shares compounds with T cruzi growth-1; AID 651739, 2012; T. cruzi beta-gal in NIH3T3, GalScreen luminescence, 90 h; inhibition, % at 8.35 µM;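 active = mean replicate inhibition above about 95% and at least 55% of replicates individually reaching it, limit read from the data; inconclusive = only one of the two criteria is met; inactive = neither criterion is met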
T cruzi growth-3 – inhibitors of intracellular T. cruzi replication, confirmation, NIH3T3 host cells, beta-gal parasites, cherry-pick, set 2; shares compounds with T cruzi growth-1; T. cruzi beta-gal in NIH3T3, GalScreen luminescence, 90 h; inhibition, % at 2.09 µM; actives 21% (n = 5,600); AID 651740, 2012;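 active = mean inhibition above about 95%, with at least 55% of replicates also reaching it, limit read from the data; inconclusive = meets just one of the two conditions; inactive = meets neither condition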
3T3 cytotox – cytotoxicity in mouse NIH/3T3 fibroblasts, confirmation, cytotoxicity control for T. cruzi proliferation inhibitor project, cell-based, cherry-pick, single point; cytotoxicity (signal decrease), % at 8.35 µM; actives 14% (n = 5,600); NIH/3T3 viability, CellTiter-Glo ATP luminescence, 90 h; shares compounds with T cruzi growth-1;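 active = mean signal decrease across replicates above about 35% based on untreated-well scatter, with enough replicates individually passing, limit read from the data; inconclusive = no rule stated though some were filed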
3T3 cytotox 2 – NIH/3T3 fibroblast cytotoxicity, confirmation, cytotoxicity control, cell-based, cherry-pick, single point, set 2; shares compounds with T cruzi growth-1; NIH/3T3 viability, CellTiter-Glo ATP luminescence, 90 h; inhibition, % at 24.9 µM; actives 56% (n = 5,600); AID 651744, 2012;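 active = mean loss of cell viability signal at or above a set limit, and enough replicates individually reaching it; inconclusive = meets only the mean limit or only the replicate share; inactive = meets neither condition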
Numbers stand for hits; - = inactive; ? = inconclusive; . = no result given.

SMILES	T cruzi growth-1	IDH1 mut inh	GASC1 inh	Pf Dd2 inh	T cruzi growth-2	T cruzi growth-3	3T3 cytotox	3T3 cytotox 2
COc1ccc(NC(=O)C(C)N(c2ccc(Cl)cc2)S(C)(=O)=O)cc1OC (configuration not stated)	.	-	.	.	.	.	.	.
C[C@H]1CN([C@@H](C)CO)C(=O)c2c(c3ccccc3n2C)-c2ccccc2CO[C@H]1CN(C)Cc1ccccc1C(F)(F)F	.	.	-	-	.	.	.	.
COc1ccc(NC(=O)Nc2ccc3c(c2)C(=O)N([C@H](C)CO)C[C@@H](C)[C@H](CN(C)Cc2ccc(C(F)(F)F)cc2)O3)cc1	-	-	-	-	.	.	.	.
COc1ccc(CC(=O)Nc2ccc(NC(=O)c3ccco3)cc2)cc1OC	.	-	.	.	.	.	.	.
CC(=O)NC[C@@H]1[C@H](c2ccccc2)[C@H](CO)N1C(=O)Cc1cccnc1	?	.	-	-	-	-	-	-
O=C(Nc1ccc(F)cc1)N1CCCCN2[C@H](C1)[C@@H](c1ccc(C#CC3CC3)cc1)[C@@H]2CO	99	.	-	-	101	104	-	105
COc1ccc(C(=O)NCC(=O)Nc2ccccc2C(F)(F)F)cc1OC	.	-	.	.	.	.	.	.
COc1ccccc1C#Cc1ccc2c(c1)O[C@@H](CN(C)Cc1ccncc1)[C@H](C)CN([C@@H](C)CO)S2(=O)=O	121	-	-	?	100	-	73	81
C[C@@H]1CCCCO[C@H](CN(C)C(=O)Nc2ccc(C(F)(F)F)cc2)[C@@H](C)CN([C@H](C)CO)C(=O)c2cc(NC(=O)Nc3ccc(C(F)(F)F)cc3)ccc2O1	102.6	-	-	-	101.4	?	-	-
CCCC#Cc1ccc([C@@H]2[C@@H](CO)N(C(=O)C3CCCC3)[C@H]2C#N)cc1	99.8	.	-	-	97.4	98.4	-	-
O=C(C[C@H]1CC[C@H]2[C@@H](COC[C@@H](O)CN2Cc2ccc(Oc3ccccc3)cc2)O1)Nc1nccs1	152	.	-	-	102	-	-	-
C[C@@H]1CN([C@@H](C)CO)C(=O)c2cc(NC(=O)Nc3cccc4ccccc34)ccc2O[C@@H](C)CCCCO[C@@H]1CN(C)C(=O)c1ccccc1	-	.	-	-	.	.	.	.
CCn1c(SCC(=O)Nc2cccc3ccccc23)nnc1-c1ccco1	.	-	.	.	.	.	.	.
Cc1nc(SCC(=O)Nc2sc3c(c2C#N)CCCC3)nc2c1CCCC2	.	-	.	.	.	.	.	.
CO[C@H]1CN(C)C(=O)c2cc(NC(=O)c3ccc(Oc4ccccc4)cc3)ccc2OC[C@@H](C)NC[C@H]1C	-	-	-	-	.	.	.	.
Cc1cc(N(CC(=O)Nc2ccc(Cl)cc2C)S(C)(=O)=O)ccc1Br	.	-	.	.	.	.	.	.
CCCC#Cc1ccc2c(c1)O[C@H](CN(C)C(=O)c1ccccc1F)[C@H](C)CN([C@@H](C)CO)S2(=O)=O	-	-	-	-	.	.	.	.
COc1cccc(-c2ccc3c(c2)[C@H]2[C@H](CCN2C(=O)c2cnccn2)[C@H](CO)N3)c1	-	.	-	-	.	.	.	.
CCCC#Cc1ccc([C@@H]2[C@H](C#N)N(C(=O)C3CCC3)[C@H]2CO)cc1	?	.	-	-	100.8	104.6	-	29.7
CCC(=O)N1CCCCN2[C@H](C1)[C@@H](c1ccc(-c3cccnc3)cc1)[C@@H]2CO	-	.	-	-	.	.	.	.
Cc1ccc(S(=O)(=O)N(C)C[C@H]2Oc3c(NC(=O)CCCCCC(=O)Nc4ccccc4N)cccc3C(=O)N([C@H](C)CO)C[C@@H]2C)cc1	.	.	-	-	.	.	.	.
COc1cccc(-c2cc(C#N)c(NC(=O)c3cccc([N+](=O)[O-])c3)o2)c1	.	-	.	.	.	.	.	.
O=C(Nc1cccc(F)c1)N1CCCCN2[C@H](C1)[C@H](c1ccc(C#Cc3ccccc3)cc1)[C@@H]2CO	100.0	.	-	-	101.5	?	-	37.9
CC(C)(C)C(=O)CSc1nnc(-c2ccco2)o1	.	-	.	.	.	.	.	.
Cc1oc(S(=O)(=O)N2CCOCC2)cc1-c1nc(-c2ccc(C(C)(C)C)cc2)no1	.	-	.	.	.	.	.	.
SMILES	T cruzi growth-1	IDH1 mut inh	GASC1 inh	Pf Dd2 inh	T cruzi growth-2	T cruzi growth-3	3T3 cytotox	3T3 cytotox 2
C[C@@H]1CCCCO[C@H](CN(C)S(=O)(=O)c2ccc(F)cc2)[C@H](C)CN([C@@H](C)CO)C(=O)c2cc(NC(=O)Nc3ccc4c(c3)OCO4)ccc2O1	100.1	.	-	-81.3	102.2	-	-	-
COc1ccc(S(=O)(=O)N(C)C[C@@H]2Oc3ncc(-c4cccc(C(F)(F)F)c4)cc3C(=O)N([C@H](C)CO)C[C@@H]2C)cc1	106.5	-	-	-	107.0	-	-	48.6
C[C@@H]1CCCCO[C@H](CN(C)S(=O)(=O)c2cccs2)[C@H](C)CN([C@@H](C)CO)C(=O)c2cc(NS(=O)(=O)c3ccc(Cl)cc3)ccc2O1	95.1	-	-	-	102.2	-	-	-
COc1ccccc1-c1ccc2c(c1)[C@H]1[C@H](CCN1C(=O)C1CCCCC1)[C@@H](CO)N2	-	.	-	-	.	.	.	.
CCCNC(=O)N(C)C[C@H]1Oc2cc(C#Cc3cccc(F)c3)ccc2S(=O)(=O)N([C@@H](C)CO)C[C@@H]1C	116.2	-	-	-	111.7	-	-	66.3
COc1ccc(NC(=O)Nc2ccc3c(c2)C(=O)N([C@H](C)CO)C[C@H](C)[C@@H](CN(C)S(=O)(=O)c2ccc(F)cc2)OCCCC[C@H](C)O3)cc1	113.1	-	-	-	109.7	-	-	-
Cc1ccc(S(=O)(=O)N(C)C[C@H]2Oc3cc(C#Cc4ccncc4)ccc3S(=O)(=O)N([C@H](C)CO)C[C@H]2C)cc1	-	-	-	-	.	.	.	.
C[C@H](O)C#Cc1ccc2c(c1)O[C@H](CN(C)Cc1ccc(-c3ccccc3)cc1)[C@H](C)CN([C@H](C)CO)S2(=O)=O	99.2	.	-	-	97.5	97.4	-	106.1
Nc1cc(N)nc(SCC(=O)N(c2ccccc2)c2ccccc2)n1	.	-	.	.	.	.	.	.
Cc1ccc(S(=O)(=O)Nc2ccc3c(c2)C(=O)N([C@H](C)CO)C[C@@H](C)[C@@H](CN(C)Cc2ccc(Cl)c(Cl)c2)O3)cc1	?	-	-	-	95.0	-	64.7	105.5

Screening results deposited in PubChem BioAssay by Broad Institute.
